The source of these data is article PMC3041204 (Diabetes Care, 2011).

The subject of one data set is blood glucose. Nature of the data set: Postprandial glycemic response to a standardized liquid test meal. It counts as in vivo, patients with type 1 diabetes. As to conditions: first 4 h after study drug administration. The method in brief: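 Single-blind crossover in adults with type 1 diabetes. Prandial insulin was withheld >8 h and basal insulin >12 h, and blood glucose was clamped to 100–120 mg/dL with IV glucose or insulin. After a 30-min baseline, staff gave an individually optimized SC abdominal insulin dose with or without hyaluronidase, then a liquid meal.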

Data set [1] can be described thus: Safety: adverse events, hypoglycemia. As to conditions: for patients with hypoglycemia (adverse event): generally mild or occasionally moderate, safety population; for number of subjects administered glucose for the treatment of hypoglycemia: intravenous glucose (20%) at investigator's discretion when blood glucose <60 mg/dL or symptoms. It counts as in vivo, patients with type 1 diabetes.

Data set [2] is classed as in vivo, patients with type 1 diabetes. The following applies: s.c., arithmetic mean; n = 21 (lispro), n = 16 (RHI); serum insulin RIA.

With regular human insulin [RHI], in the data set on blood glucose, the “total hyperglycemic excursions (area under the curve >140 mg/dL)” value is 1,238 min ⋅ mg^−1 ⋅ mL^−1. For the same substance, in data set [1], the “patients with hypoglycemia (adverse event)” value is on record as 16 of 21 and the “number of subjects administered glucose for the treatment of hypoglycemia” value is reported as 12 of 21. For the same substance, the “patients with mild injection-site erythema” value in data set [1] (in vivo) is recorded as “two”.

For the substance insulin lispro, in data set [2], the “fraction of insulin exposure >2 h after injection” value stood at 22% and the “fraction of total insulin exposure within the first hour following injection” value worked out at 39%. For the same substance, the “total hyperglycemic excursions (area under the curve >140 mg/dL)” value in the data set with blood glucose was 526 min ⋅ mg^−1 ⋅ mL^−1. Further, in data set [1], the “patients with hypoglycemia (adverse event)” value is 13 of 22 and the “number of subjects administered glucose for the treatment of hypoglycemia” value is given as 6 of 21.
